The results in this text go back to ChEMBL document CHEMBL1157465, “Design, synthesis, and biological evaluation of novel 3-aryl-4-(1H-indole-3yl)-1,5-dihydro-2H-pyrrole-2-ones as vascular endothelial growth factor receptor (VEGF-R) inhibitors” (J Med Chem, 2008).

Test [1] concerns the target Serine/threonine-protein kinase B-raf (Homo sapiens, UniProt P15056, V600E). Briefly: Inhibition of human recombinant B-Raf-V600E mutant. Put shortly: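 Human kinases expressed in Sf9 cells by baculovirus as GST or His fusions and affinity purified. Radiometric 33PanQinase assay: 60 mM HEPES-NaOH pH 7.5, 3 mM MgCl2, 3 mM MnCl2, 3 µM orthovanadate, 1.2 mM DTT, 1 µM [γ-33P]ATP, 50-400 ng enzyme, 1% DMSO; 30 °C, 80 min. Substrates: B-Raf-VE, MEK1 KM; CDK2/CycA, histone H1; CK2-A1, casein; COT, autophosphorylation. IC50 from 10 concentrations; 33Pi incorporation by scintillation.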

For test [2], the species on record is Homo sapiens. Briefly: Induction of apoptosis in HDMEC assessed as cleaved caspase 3 at 1.3 uM after 24 hrs. It is filed as functional. Summed up: (§1)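 HDMEC incubated 24 h with compound. Adherent cells and supernatant harvested together, stained with an antibody to cleaved caspase-3, and analysed by FACS as percent apoptotic cells. Three independent repeats.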

The species entered for test [3] is Homo sapiens. Kind of test: Induction of apoptosis in HDMEC assessed as cleaved caspase 3 at 2.6 uM after 24 hrs. It is filed as functional. Put shortly: as §1
The target of test [4] is Receptor tyrosine-protein kinase erbB-2 (Homo sapiens, UniProt P04626). Briefly: Inhibition of human recombinant ERBB2. Put shortly: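 Human kinases expressed in Sf9 cells via baculovirus as GST or His fusions and affinity purified. 33PanQinase assay in 60 mM HEPES-NaOH pH 7.5, 3 mM MgCl2, 3 mM MnCl2, 3 µM orthovanadate, 1.2 mM DTT, 1 µM [γ-33P]ATP, 1% DMSO; 30 °C, 80 min. Substrates: poly(Glu,Tyr) 4:1 for ERBB2, IGF1-R and SRC; poly(Ala,Glu,Lys,Tyr) 6:2:5:1 for FLT3. IC50 from 10 concentrations by scintillation counting.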

In the next test the target is Ephrin type-B receptor 4 (Homo sapiens, UniProt P54760). Briefly: Inhibition of human recombinant EPHB4. Summed up:
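Recombinant human tyrosine kinases (EPHB4, TIE2, VEGF-R2, VEGF-R3), expressed in Sf9 insect cells as GST- or His-fusions, with poly(Glu,Tyr) 4:1 as substrate. Conditions: 1 µM [γ-33P]ATP, pH 7.5 HEPES buffer with Mg/Mn, DTT and vanadate, 30 °C for 80 min, 1% DMSO. Ten concentrations were tested and IC50 came from scintillation counting of incorporated 33P.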

Test [5] concerns the target Hepatocyte growth factor receptor (Homo sapiens, UniProt P08581). Briefly: Inhibition of human recombinant MET.

Chain of Serine/threonine-protein kinase B-raf (P15056 2-766 V600E limits assumed): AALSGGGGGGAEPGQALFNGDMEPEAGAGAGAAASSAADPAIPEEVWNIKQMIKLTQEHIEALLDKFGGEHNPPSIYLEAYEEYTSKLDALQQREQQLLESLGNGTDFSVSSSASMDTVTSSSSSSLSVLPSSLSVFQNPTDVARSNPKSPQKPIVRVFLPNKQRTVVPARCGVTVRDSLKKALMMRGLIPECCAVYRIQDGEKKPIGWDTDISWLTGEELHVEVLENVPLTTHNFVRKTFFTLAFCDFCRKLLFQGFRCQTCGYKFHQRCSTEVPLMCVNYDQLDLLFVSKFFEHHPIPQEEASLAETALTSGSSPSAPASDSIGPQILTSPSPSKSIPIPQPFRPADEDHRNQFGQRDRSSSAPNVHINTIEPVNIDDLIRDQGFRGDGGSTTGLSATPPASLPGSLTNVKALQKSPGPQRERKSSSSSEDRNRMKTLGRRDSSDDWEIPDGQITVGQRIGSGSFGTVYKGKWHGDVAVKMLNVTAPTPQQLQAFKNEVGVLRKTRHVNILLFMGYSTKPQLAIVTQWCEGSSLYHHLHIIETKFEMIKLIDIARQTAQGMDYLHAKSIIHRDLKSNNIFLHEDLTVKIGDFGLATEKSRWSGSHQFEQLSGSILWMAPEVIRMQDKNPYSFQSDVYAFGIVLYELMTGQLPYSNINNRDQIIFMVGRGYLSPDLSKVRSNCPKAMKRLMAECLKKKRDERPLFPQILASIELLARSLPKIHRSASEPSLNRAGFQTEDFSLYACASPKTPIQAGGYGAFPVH
Chain of Hepatocyte growth factor receptor (P08581 whole entry): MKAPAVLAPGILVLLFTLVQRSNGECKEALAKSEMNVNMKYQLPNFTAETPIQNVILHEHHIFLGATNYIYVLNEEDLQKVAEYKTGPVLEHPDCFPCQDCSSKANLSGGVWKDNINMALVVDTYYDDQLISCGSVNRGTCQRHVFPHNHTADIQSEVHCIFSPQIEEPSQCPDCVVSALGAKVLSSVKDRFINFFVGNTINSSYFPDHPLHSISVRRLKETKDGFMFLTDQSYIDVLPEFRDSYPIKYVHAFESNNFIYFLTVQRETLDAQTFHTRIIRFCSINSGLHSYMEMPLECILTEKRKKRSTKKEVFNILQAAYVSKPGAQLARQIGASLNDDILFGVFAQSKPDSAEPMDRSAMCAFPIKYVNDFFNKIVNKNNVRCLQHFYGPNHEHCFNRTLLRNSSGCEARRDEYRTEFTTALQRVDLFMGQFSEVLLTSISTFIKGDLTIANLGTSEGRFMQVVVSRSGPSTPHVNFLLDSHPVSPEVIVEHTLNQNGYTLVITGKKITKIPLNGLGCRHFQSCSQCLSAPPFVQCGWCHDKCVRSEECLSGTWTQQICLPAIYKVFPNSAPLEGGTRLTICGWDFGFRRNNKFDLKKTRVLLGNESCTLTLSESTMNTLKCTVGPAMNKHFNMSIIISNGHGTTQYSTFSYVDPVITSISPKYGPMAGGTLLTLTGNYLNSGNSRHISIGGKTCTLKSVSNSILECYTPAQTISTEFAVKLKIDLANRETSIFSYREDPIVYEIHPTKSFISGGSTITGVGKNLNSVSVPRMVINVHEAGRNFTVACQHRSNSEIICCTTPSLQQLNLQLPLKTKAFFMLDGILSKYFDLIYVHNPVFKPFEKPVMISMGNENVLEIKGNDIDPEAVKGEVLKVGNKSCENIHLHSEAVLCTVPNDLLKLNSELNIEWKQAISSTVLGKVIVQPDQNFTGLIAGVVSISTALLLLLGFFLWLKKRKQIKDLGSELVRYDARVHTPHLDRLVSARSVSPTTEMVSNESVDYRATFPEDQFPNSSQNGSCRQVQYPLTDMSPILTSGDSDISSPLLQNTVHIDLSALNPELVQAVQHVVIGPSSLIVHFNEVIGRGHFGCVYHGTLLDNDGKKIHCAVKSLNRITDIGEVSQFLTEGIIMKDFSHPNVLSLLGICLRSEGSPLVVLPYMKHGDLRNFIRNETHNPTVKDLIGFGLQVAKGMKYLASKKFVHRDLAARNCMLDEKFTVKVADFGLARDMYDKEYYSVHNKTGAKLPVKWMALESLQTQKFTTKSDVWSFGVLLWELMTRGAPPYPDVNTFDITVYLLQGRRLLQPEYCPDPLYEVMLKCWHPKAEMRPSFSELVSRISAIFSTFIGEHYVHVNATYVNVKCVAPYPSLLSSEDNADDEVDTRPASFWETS
Chain of Ephrin type-B receptor 4 (P54760 whole entry, the tested form may be a part): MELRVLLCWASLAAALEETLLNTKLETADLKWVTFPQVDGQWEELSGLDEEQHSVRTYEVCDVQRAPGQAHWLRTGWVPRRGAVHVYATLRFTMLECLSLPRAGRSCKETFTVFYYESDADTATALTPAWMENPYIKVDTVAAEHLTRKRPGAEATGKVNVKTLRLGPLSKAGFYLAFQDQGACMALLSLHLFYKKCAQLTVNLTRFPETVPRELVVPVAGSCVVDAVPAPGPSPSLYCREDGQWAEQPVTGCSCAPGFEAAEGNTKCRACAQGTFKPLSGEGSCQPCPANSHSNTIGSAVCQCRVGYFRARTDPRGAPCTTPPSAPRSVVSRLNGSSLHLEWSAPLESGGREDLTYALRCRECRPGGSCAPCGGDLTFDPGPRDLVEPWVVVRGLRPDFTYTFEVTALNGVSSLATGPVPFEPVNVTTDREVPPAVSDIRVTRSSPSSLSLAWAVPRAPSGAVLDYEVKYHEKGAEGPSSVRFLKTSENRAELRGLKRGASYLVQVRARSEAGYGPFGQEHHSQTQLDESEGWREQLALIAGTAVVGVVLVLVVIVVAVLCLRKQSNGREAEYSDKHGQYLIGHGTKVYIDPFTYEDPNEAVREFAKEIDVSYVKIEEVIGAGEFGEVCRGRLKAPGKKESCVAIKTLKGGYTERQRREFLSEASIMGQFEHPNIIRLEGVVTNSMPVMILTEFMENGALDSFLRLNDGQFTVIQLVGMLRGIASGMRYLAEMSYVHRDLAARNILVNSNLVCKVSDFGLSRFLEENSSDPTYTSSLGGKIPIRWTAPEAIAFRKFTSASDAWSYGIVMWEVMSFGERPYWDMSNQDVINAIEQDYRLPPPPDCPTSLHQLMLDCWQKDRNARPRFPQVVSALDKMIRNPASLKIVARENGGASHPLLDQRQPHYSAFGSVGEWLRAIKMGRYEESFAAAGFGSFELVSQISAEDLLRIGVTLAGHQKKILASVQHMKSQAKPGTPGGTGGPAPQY
Chain of Receptor tyrosine-protein kinase erbB-2 (P04626 whole entry, the tested form may be a part): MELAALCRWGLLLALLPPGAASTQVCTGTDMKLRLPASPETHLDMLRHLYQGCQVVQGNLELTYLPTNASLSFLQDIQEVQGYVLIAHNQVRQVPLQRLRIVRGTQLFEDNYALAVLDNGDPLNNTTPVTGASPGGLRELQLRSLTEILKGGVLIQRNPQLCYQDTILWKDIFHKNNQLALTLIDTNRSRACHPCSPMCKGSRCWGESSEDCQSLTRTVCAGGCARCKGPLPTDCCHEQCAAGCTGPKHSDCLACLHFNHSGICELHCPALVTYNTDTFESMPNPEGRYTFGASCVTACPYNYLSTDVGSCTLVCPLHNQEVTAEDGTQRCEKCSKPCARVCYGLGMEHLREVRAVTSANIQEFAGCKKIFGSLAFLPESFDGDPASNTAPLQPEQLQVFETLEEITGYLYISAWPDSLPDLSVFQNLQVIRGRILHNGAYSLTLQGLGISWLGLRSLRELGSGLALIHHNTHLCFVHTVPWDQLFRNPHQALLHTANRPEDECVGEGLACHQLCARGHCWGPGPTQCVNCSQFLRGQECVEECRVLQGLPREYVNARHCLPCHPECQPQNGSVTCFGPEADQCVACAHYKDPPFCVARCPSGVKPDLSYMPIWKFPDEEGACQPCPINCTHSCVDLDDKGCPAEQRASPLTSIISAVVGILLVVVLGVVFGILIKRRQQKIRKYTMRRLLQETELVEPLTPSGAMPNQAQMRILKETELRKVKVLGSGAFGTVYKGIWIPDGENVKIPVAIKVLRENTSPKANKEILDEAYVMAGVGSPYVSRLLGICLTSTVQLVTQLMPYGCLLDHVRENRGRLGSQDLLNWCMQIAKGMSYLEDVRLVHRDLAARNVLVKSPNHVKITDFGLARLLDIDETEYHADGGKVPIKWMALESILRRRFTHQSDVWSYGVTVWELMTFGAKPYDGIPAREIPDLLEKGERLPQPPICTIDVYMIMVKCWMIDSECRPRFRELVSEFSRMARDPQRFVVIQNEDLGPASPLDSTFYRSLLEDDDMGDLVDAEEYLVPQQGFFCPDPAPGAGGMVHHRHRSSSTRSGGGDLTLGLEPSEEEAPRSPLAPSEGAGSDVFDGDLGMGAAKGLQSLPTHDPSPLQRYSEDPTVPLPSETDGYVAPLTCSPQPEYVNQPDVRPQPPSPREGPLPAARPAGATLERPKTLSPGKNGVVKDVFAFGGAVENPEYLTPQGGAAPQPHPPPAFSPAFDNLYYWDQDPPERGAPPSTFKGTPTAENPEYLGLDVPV

Take `COc1cc(C2=C(c3cn(C)c4ccccc34)C(=O)NC2)cc(OC)c1OC`: in test [1], the half-maximal inhibitory concentration (IC50) amounted to 50 µM.

`COc1cc(C2=C(c3c[nH]c4ccccc34)CNC2=O)cc(OC)c1OC`: the Activity amounted to 25% in the test listed under Homo sapiens [2] and 42.1% in the test filed under Homo sapiens [3].

As to `COc1cc(C2=C(c3cn(COC(C)(C)C)c4ccccc34)CNC2=O)cc(OC)c1OC`, the IC50 is 25 µM in test [4], 38 µM in test [1], 20 µM on Ephrin type-B receptor 4 and 29 µM in test [5].
